Consider eleven molecules from ChEMBL document CHEMBL2074468, “Identification of multispecific organic anion transporter 2 expressed predominantly in the liver” (FEBS Lett, 1998).

The target in data set [1] is T1, Solute carrier family 22 member 7 (Rattus norvegicus, UniProt Q5RLM2).
T1 sequence (Q5RLM2 whole entry): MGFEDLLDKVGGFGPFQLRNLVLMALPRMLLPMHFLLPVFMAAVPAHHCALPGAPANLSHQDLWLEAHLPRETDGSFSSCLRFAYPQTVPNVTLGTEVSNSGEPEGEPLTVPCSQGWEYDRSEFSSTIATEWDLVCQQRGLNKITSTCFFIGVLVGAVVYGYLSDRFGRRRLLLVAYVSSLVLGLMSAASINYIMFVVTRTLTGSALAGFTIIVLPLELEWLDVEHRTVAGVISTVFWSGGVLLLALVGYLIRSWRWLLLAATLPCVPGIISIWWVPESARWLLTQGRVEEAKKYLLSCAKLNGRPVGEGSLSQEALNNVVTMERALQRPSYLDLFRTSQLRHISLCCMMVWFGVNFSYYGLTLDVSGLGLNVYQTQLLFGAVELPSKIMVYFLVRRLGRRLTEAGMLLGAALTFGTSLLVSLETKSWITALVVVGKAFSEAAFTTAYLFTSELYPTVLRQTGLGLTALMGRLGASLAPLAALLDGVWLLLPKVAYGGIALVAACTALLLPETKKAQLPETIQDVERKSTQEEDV
Briefly: TP_TRANSPORTER: inhibition of Salicylate uptake (salicylate: 1 uM, Enalapril: 1000 uM) in Xenopus laevis oocytes. It is filed as functional, cell-based. The note with it: oocyte. Put shortly: (§1)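 Rat liver NLT/OAT2 (L5) cRNA (10 ng capped) was injected into defolliculated oocytes, which were kept 2–3 days at 18°C in gentamicin Barth's, pH 7.4. Uptake of 1 μM [14C]salicylate was measured in ND96 (pH 7.4) at room temperature, with or without inhibitor (1 mM; BSP 250 μM). Results are % of L5-mediated uptake without inhibitor, mean±S.E.M., n=5–8 oocytes.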

Data set [2] concerns the target T1, Solute carrier family 22 member 7. Description: (§2) TP_TRANSPORTER: uptake in Xenopus laevis oocytes. The conditions noted are these: oocyte. It is filed as functional, cell-based. Put shortly: (§3)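 Oocytes were injected with 10 ng capped L5 cRNA or left as controls, then held 2–3 days at 18°C. Radiolabeled substrates ([14C]α-ketoglutarate 7 μM, [3H]PGE2 6 nM, [3H]methotrexate 1 μM, [14C]acetylsalicylate 20 μM, [14C]PAH 20 μM) were taken up for 1 h in ND96, pH 7.4, at room temperature. Mean±S.E.M., n=5–8.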

Data set [3] shares this target. Briefly: TP_TRANSPORTER: inhibition of Salicylate uptake (salicylate: 1 uM, Cefoperazone: 1000 uM) in Xenopus laevis oocytes. The data set is classed as functional, cell-based. The conditions noted are these: oocyte. Summed up:
as §1

The target is the same in data set [4]. Description: TP_TRANSPORTER: inhibition of Salicylate uptake (salicylate: 1 uM, ICG: 1000 uM) in Xenopus laevis oocytes. The conditions noted are these: oocyte. It is filed as functional, cell-based. Put shortly:
as §1

Data set [5] shares this target. Description: TP_TRANSPORTER: inhibition of Salicylate uptake (salicylate: 1 uM, Rifampicin: 1000 uM) in Xenopus laevis oocytes. The data set is classed as functional, cell-based. The note with it: oocyte. Summed up:
as §1

The target is the same in data set [6]. Briefly: TP_TRANSPORTER: inhibition of Salicylate uptake (salicylate: 1 uM, BSP: 250 uM) in Xenopus laevis oocytes. The data set is classed as functional, cell-based. The conditions noted are these: oocyte. Put shortly:
as §1

Substrate in data set [7]: O=C(O)c1ccccc1O
Description: cells, lysate or membranes named.

Substrate in data set [8]: O=C(O)CCC(=O)C(=O)O
Described as §2. It is filed as functional, cell-based, Oocyte. Summed up:
as §3

As to `CCOC(=O)[C@H](CCc1ccccc1)N[C@@H](C)C(=O)N1CCC[C@H]1C(=O)O`, the Activity result in data set [1] is “inhibitor [(at a rough estimate) 80 % of control]”.

Turning to `Nc1ccc(C(=O)NCC(=O)O)cc1` [AMINOHIPPURIC ACID], the Activity entry in data set [2] is “substrate [+]”. The same measure, in the same setting: the same measure for `CC(=O)Oc1ccccc1C(=O)O` [ASPIRIN]: “substrate [+]”. As for `CCN1CCN(C(=O)N[C@@H](C(=O)N[C@@H]2C(=O)N3C(C(=O)O)=C(CSc4nnnn4C)CS[C@H]23)c2ccc(O)cc2)C(=O)C1=O` [CEFOPERAZONE], the Activity result in data set [3] is “inhibitor [(at a rough estimate) 15 % of control]”. For the molecule `CCCCC[C@H](O)/C=C/[C@H]1[C@H](O)CC(=O)[C@@H]1C/C=C\CCCC(=O)O` [DINOPROSTONE], the Activity entry in data set [2] was “substrate [+]”.

For the molecule `CC1(C)C(/C=C/C=C/C=C/C=C2/N(CCCCS(=O)(=O)[O-])c3ccc4ccccc4c3C2(C)C)=[N+](CCCCS(=O)(=O)[O-])c2ccc3ccccc3c21.[Na+]` [INDOCYANINE GREEN], in data set [4], the Activity entry is “inhibitor [(at a rough estimate) 10 % of control]”. As for `CN(Cc1cnc2nc(N)nc(N)c2n1)c1ccc(C(=O)N[C@@H](CCC(=O)O)C(=O)O)cc1` [METHOTREXATE], in data set [2], the Activity result is “substrate [+]”. Turning to `CO[C@H]1/C=C/O[C@@]2(C)Oc3c(C)c(O)c4c(O)c(c(/C=N/N5CCN(C)CC5)c(O)c4c3C2=O)NC(=O)/C(C)=C\C=C\[C@H](C)[C@H](O)[C@@H](C)[C@@H](O)[C@@H](C)[C@H](OC(C)=O)[C@@H]1C` [RIFAMPIN], in data set [5], the Activity entry was “inhibitor [(at a rough estimate) 15 % of control]”. Take `O=C1OC(c2ccc(O)c(S(=O)(=O)[O-])c2)(c2ccc(O)c(S(=O)(=O)[O-])c2)c2c(Br)c(Br)c(Br)c(Br)c21.[Na+].[Na+]` [SULFOBROMOPHTHALEIN SODIUM]: the Activity entry in data set [6] is “inhibitor [(at a rough estimate) <5 % of control]”. Turning to `CC[N+](CC)(CC)CC` [TETRYLAMMONIUM], the Activity result in data set [2] is “is not a substrate [-]”.

B1: Solute carrier family 22 member 7 (Rattus norvegicus) (protein)
chain: T1 sequence (Q5RLM2 whole entry)
One may read the Km as the substrate concentration at which the rate is half of its maximum. Regarding B1, the Km in data set [7] came out at 88.8 µM; in data set [8], 17.8 µM.
